# Test results reported in ChEMBL document CHEMBL5724801, “EUbOPEN Chemogenomics Library - Multiplex” (2024).
# Where “and” joins values, the source holds several entries; their conditions need not be identical. Equal values may be shown once.
# Test system: HEK-293T
# Experiment: Multiplex assay against HEK293T
# Assay type: toxicity, cell-based
# Conditions: human
# Method in brief: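 At seeding, live cells were stained with Hoechst33342, BioTracker Green Microtubule Cytoskeleton Dye, MitoTracker Red and Annexin V Alexa Fluor 680. After compound addition they were imaged on a CQ1 microscope at 37°C and 5% CO2, and CellPathfinder machine-learning gating sorted them into Hoechst high-intensity objects or normal cells, with normal cells further split into healthy, pyknosed or fragmented nuclei and pyknosed cells into mitotic or apoptotic. Tubulin, mitochondrial-mass and membrane-permeability phenotypes are given as per cents of cells with healthy nuclei.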
# [1] = 12 h, 1 µM, compound concentration 1 uM
# [2] = 12 h, 10 µM, compound concentration 10 uM
# [3] = 24 h, 1 µM, compound concentration 1 uM
# [4] = 24 h, 10 µM, compound concentration 10 uM
# [5] = 48 h, 1 µM, compound concentration 1 uM
# [6] = 48 h, 10 µM, compound concentration 10 uM
compound,measurement,setting,value
CCOC(=O)c1c(/C(C#N)=C\N)c2ccc(Cl)c(Cl)c2n1C,Population Apoptotic (%),[1],10.92% and 11.11%
same,Population Fragmented Nuclei (%),[1],1.47% and 6.57%
same,Population Healthy Nuclei (%),[1],63.42% and 21.17%
same,Population Hoechst High Intensity Objects (%),[1],0.59% and 0%
same,Population Membrane Permeable-Phenotype (%),[1],0.47% and 0%
same,Population Mitochondria Different-Phenotype (%),[1],35.81% and 27.59%
same,Population Mitotic Cells (%),[1],89.08% and 88.89%
same,Population Normal (%),[1],99.41% and 100%
same,Population Pyknosed Nuclei (%),[1],35.1% and 72.26%
same,Total Cell Count,[1],341 and 137
same,Population Apoptotic (%),[2],10.34% and 8.77%
same,Population Fragmented Nuclei (%),[2],2.88% and 1.83%
same,Population Healthy Nuclei (%),[2],59.94% and 28.66%
same,Population Hoechst High Intensity Objects (%),[2],0.64% and 0%
same,Population Membrane Permeable-Phenotype (%),[2],0.53% and 0%
same,Population Mitochondria Different-Phenotype (%),[2],26.74% and 19.15%
same,Population Mitotic Cells (%),[2],89.66% and 91.23%
same,Population Normal (%),[2],99.36% and 100%
same,Population Pyknosed Nuclei (%),[2],37.18% and 69.51%
same,Total Cell Count,[2],314 and 164
same,Population Apoptotic (%),[3],15.32% and 13.98%
same,Population Fragmented Nuclei (%),[3],1.11% and 3.87%
same,Population Healthy Nuclei (%),[3],78.41% and 36.13%
same,Population Hoechst High Intensity Objects (%),[3],0.18% and 0%
same,Population Membrane Permeable-Phenotype (%),[3],1.18% and 0%
same,Population Mitochondria Different-Phenotype (%),[3],15.29% and 16.07%
same,Population Mitotic Cells (%),[3],84.68% and 86.02%
same,Population Normal (%),[3],99.82% and 100%
same,Population Pyknosed Nuclei (%),[3],20.48% and 60%
same,Population Tubulin-Different-Phenotype (%),[3],5.88% and 5.36%
same,Population Apoptotic (%),[4],10.47% and 16.46%
same,Population Fragmented Nuclei (%),[4],1.69% and 1.2%
same,Population Healthy Nuclei (%),[4],80.17% and 51.2%
same,Population Hoechst High Intensity Objects (%),[4],0%
same,Population Membrane Permeable-Phenotype (%),[4],1.05% and 1.18%
same,Population Mitochondria Different-Phenotype (%),[4],14.21% and 7.06%
same,Population Mitotic Cells (%),[4],89.53% and 83.54%
same,Population Normal (%),[4],100%
same,Population Pyknosed Nuclei (%),[4],18.14% and 47.59%
same,Population Tubulin-Different-Phenotype (%),[4],7.11% and 4.71%
same,Total Cell Count,[4],474 and 166
same,Population Apoptotic (%),[5],7.43% and 15.94%
same,Population Fragmented Nuclei (%),[5],4.65% and 2.55%
same,Population Healthy Nuclei (%),[5],86.28% and 72.26%
same,Population Hoechst High Intensity Objects (%),[5],0%
same,Population Membrane Permeable-Phenotype (%),[5],4.76% and 3.03%
same,Population Mitochondria Different-Phenotype (%),[5],8.8% and 13.13%
same,Population Mitotic Cells (%),[5],92.57% and 84.06%
same,Population Normal (%),[5],100%
same,Population Pyknosed Nuclei (%),[5],9.06% and 25.18%
same,Population Apoptotic (%),[6],9.24% and 19.3%
same,Population Fragmented Nuclei (%),[6],4.82% and 1.55%
same,Population Healthy Nuclei (%),[6],85.93% and 80.75%
same,Population Hoechst High Intensity Objects (%),[6],0% and 0.92%
same,Population Membrane Permeable-Phenotype (%),[6],5.88% and 2.31%
same,Population Mitochondria Different-Phenotype (%),[6],11.04% and 11.15%
same,Population Mitotic Cells (%),[6],90.76% and 80.7%
same,Population Normal (%),[6],100% and 99.08%
same,Population Pyknosed Nuclei (%),[6],9.25% and 17.7%
Cc1c(C(=O)NCCCN(C)C)sc2ncnc(Nc3ccc(F)cc3OC(C)CF)c12 (stereo not given),Population Apoptotic (%),[1],8.15% and 7.44%
same,Population Fragmented Nuclei (%),[1],1.52% and 6.08%
same,Population Hoechst High Intensity Objects (%),[1],0%
same,Population Membrane Permeable-Phenotype (%),[1],0.79% and 5.56%
same,Population Mitochondria Different-Phenotype (%),[1],38.58% and 38.89%
same,Population Mitotic Cells (%),[1],91.85% and 92.56%
same,Population Normal (%),[1],100%
same,Population Pyknosed Nuclei (%),[1],34.18% and 81.76%
same,Total Cell Count,[1],395 and 148
same,Population Apoptotic (%),[2],12.67% and 12.38%
same,Population Fragmented Nuclei (%),[2],1.93% and 0.83%
same,Population Healthy Nuclei (%),[2],25.6% and 12.4%
same,Population Hoechst High Intensity Objects (%),[2],0%
same,Population Mitotic Cells (%),[2],87.33% and 87.62%
same,Population Normal (%),[2],100%
same,Population Pyknosed Nuclei (%),[2],72.46% and 86.78%
same,Population Tubulin-Different-Phenotype (%),[2],81.13% and 53.33%
same,Total Cell Count,[2],207 and 121
same,Population Apoptotic (%),[3],11.02% and 10.43%
same,Population Fragmented Nuclei (%),[3],2.43% and 2.58%
same,Population Hoechst High Intensity Objects (%),[3],0%
same,Population Membrane Permeable-Phenotype (%),[3],0.68% and 2.78%
same,Population Mitochondria Different-Phenotype (%),[3],18.96% and 11.11%
same,Population Mitotic Cells (%),[3],88.98% and 89.57%
same,Population Normal (%),[3],100%
same,Population Tubulin-Different-Phenotype (%),[3],36.57% and 13.89%
same,Population Apoptotic (%),[4],33.73% and 30.77%
same,Population Fragmented Nuclei (%),[4],1.65% and 0%
same,Population Healthy Nuclei (%),[4],29.75% and 17.27%
same,Population Hoechst High Intensity Objects (%),[4],0%
same,Population Membrane Permeable-Phenotype (%),[4],1.39% and 0%
same,Population Mitochondria Different-Phenotype (%),[4],69.44% and 26.32%
same,Population Mitotic Cells (%),[4],66.27% and 69.23%
same,Population Normal (%),[4],100%
same,Population Pyknosed Nuclei (%),[4],68.6% and 82.73%
same,Population Tubulin-Different-Phenotype (%),[4],80.56% and 73.68%
same,Total Cell Count,[4],242 and 110
same,Population Apoptotic (%),[5],9.92% and 23.86%
same,Population Fragmented Nuclei (%),[5],3.85% and 2.43%
same,Population Healthy Nuclei (%),[5],86.64% and 54.85%
same,Population Hoechst High Intensity Objects (%),[5],0%
same,Population Membrane Permeable-Phenotype (%),[5],6.37% and 1.77%
same,Population Mitochondria Different-Phenotype (%),[5],17.27% and 49.56%
same,Population Mitotic Cells (%),[5],90.08% and 76.14%
same,Population Normal (%),[5],100%
same,Population Apoptotic (%),[6],42.07% and 65.33%
same,Population Fragmented Nuclei (%),[6],1.78% and 1.64%
same,Population Healthy Nuclei (%),[6],46.62% and 36.89%
same,Population Hoechst High Intensity Objects (%),[6],0.35% and 0.81%
same,Population Membrane Permeable-Phenotype (%),[6],1.53% and 0%
same,Population Mitochondria Different-Phenotype (%),[6],90.84% and 55.56%
same,Population Mitotic Cells (%),[6],57.93% and 34.67%
same,Population Normal (%),[6],99.65% and 99.19%
same,Population Pyknosed Nuclei (%),[6],51.6% and 61.48%
same,Population Tubulin-Different-Phenotype (%),[6],30.53% and 82.22%
same,Total Cell Count,[6],282 and 123
